Measurements reported in ChEMBL document CHEMBL2401636, “Investigation of the noncovalent binding mode of covalent proteasome inhibitors around the transition state by combined use of cyclopropylic strain-based conformational restriction and computational modeling” (J Med Chem, 2013).
Values belong to the molecule of their own block, whether it stands above or below them.

Tests used:
[1] = Inhibition of chymotrypsin-like activity of human 20S proteasome using succinyl-Leu-Leu-Val-Tyr-4-methylcoumaryl-7-amide as substrate after 60 mins by fluorescence assay
[2] = Cytotoxicity against human HS-Sultan cells after 72 hrs; type: functional, cell-based
[3] = system: KB; assay: Cytotoxicity against human KB cells after 72 hrs; type: functional, cell-based
[4] = system: HCT-116; assay: Cytotoxicity against human HCT116 cells after 72 hrs; type: functional, cell-based; details: HCT-116, 72 h
[5] = Half life in TEAA buffer at 7.5 mM by RP-HPLC analysis; type: physicochemical
Procedure, shortened: (§1)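 Water-soluble analogues incubated at 37 °C in 0.1 M TEAA buffer, pH 7.4, or in human AB serum. Compound remaining was followed over time by HPLC, and the half-life was derived. Buffer half-lives are given in hours and serum half-lives in minutes.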

[6] = Half life in human AB serum at 23 mM by RP-HPLC analysis; type: ADME, cell-free; procedure, shortened: as §1
[7] = Inhibition proteasome (unknown origin); design: species or system Homo sapiens

Structure (SMILES): CC[C@H](C)[C@@H]1C(=O)O[C@H]1C(=O)N[C@H]1C[C@H]1C[C@@H](CCc1ccccc1)NC(=O)c1ccc2ccccc2c1
IC50 [1]: 33 nM

Structure (SMILES): CC[C@H](C)[C@@H]1C(=O)O[C@H]1C(=O)N[C@H]1C[C@H]1C[C@@H](CCc1ccccc1)NC(=O)[C@H](C)NC(=O)c1ccc2ccccc2c1
IC50 [1]: 10 nM

Structure (SMILES): CC[C@H](C)[C@@H]1C(=O)O[C@H]1C(=O)N[C@H]1C[C@H]1[C@@H](C)[C@@H](CCc1ccccc1)NC(=O)c1ccc2ccccc2c1
IC50 [1]: 140 nM

Structure (SMILES): CC[C@H](C)[C@@H]1C(=O)O[C@H]1C(=O)N[C@H]1C[C@H]1[C@H](C)[C@@H](CCc1ccccc1)NC(=O)c1ccc2ccccc2c1
IC50 [1]: 750 nM

Structure (SMILES): CC[C@H](C)[C@@H]1C(=O)O[C@H]1C(=O)N[C@H]1C[C@H]1C[C@@H](CCc1ccccc1)NC(=O)[C@H](C)N (mixture of isomers)
half-life at 7500 µM [5]: 10 h
half-life at 23000 µM [6]: 2.3 min

Structure (SMILES): CC[C@H](C)[C@@H]1C(=O)O[C@H]1C(=O)N[C@H]1C[C@H]1C[C@H](NC(=O)[C@H](C)N)C(=O)O [BELACTOSIN A]
IC50 [7]: 304 nM
IC50 [1]: 1440 nM

Further lines, with some results ahead:

IC50 [1]: 5.7 nM
Structure (SMILES): CC[C@H](C)[C@@H]1C(=O)O[C@H]1C(=O)N[C@H]1C[C@H]1C[C@@H](CCc1ccccc1)NC(=O)[C@H](C)NC(=O)OCc1ccccc1
IC50 [2]: 870 nM
IC50 [3]: 2600 nM

IC50 [1]: 42 nM
Structure (SMILES): CC[C@H](C)[C@@H]1C(=O)O[C@H]1C(=O)N[C@H]1C[C@H]1[C@@H](C)[C@@H](CCc1ccccc1)NC(=O)[C@H](C)NC(=O)c1ccc2ccccc2c1

IC50 [1]: 47 nM
Structure (SMILES): CC[C@H](C)[C@@H]1C(=O)O[C@H]1C(=O)N[C@H]1C[C@H]1[C@@H](C)[C@@H](CCc1ccccc1)NC(=O)[C@H](C)NC(=O)OCc1ccccc1
IC50 [4]: 630 nM
IC50 [2]: 310 nM
IC50 [3]: 1700 nM

IC50 [1]: 280 nM
Structure (SMILES): CC[C@H](C)[C@@H]1C(=O)O[C@H]1C(=O)N[C@H]1C[C@H]1[C@H](C)[C@@H](CCc1ccccc1)NC(=O)[C@H](C)NC(=O)OCc1ccccc1
IC50 [4]: > 10000 nM
IC50 [2]: 1800 nM
IC50 [3]: > 10000 nM

IC50 [1]: 630 nM
Structure (SMILES): CC[C@H](C)[C@@H]1C(=O)O[C@H]1C(=O)N[C@H]1C[C@H]1[C@H](C)[C@@H](CCc1ccccc1)NC(=O)[C@H](C)NC(=O)c1ccc2ccccc2c1

half-life at 7500 µM [5]: 14 h
half-life at 23000 µM [6]: 4.2 min
Structure (SMILES): CC[C@H](C)[C@@H]1C(=O)O[C@H]1C(=O)N[C@H]1C[C@H]1[C@@H](C)[C@@H](CCc1ccccc1)NC(=O)[C@H](C)N

half-life at 7500 µM [5]: 21 h
half-life at 23000 µM [6]: 4.7 min
Structure (SMILES): CC[C@H](C)[C@@H]1C(=O)O[C@H]1C(=O)N[C@H]1C[C@H]1[C@H](C)[C@@H](CCc1ccccc1)NC(=O)[C@H](C)N
